In the library only some 4.9% were active in any assay of this set; here they are far more common.
FLuc act counter: firefly luciferase counter-screen for stimulation assays; activation factor at 10 µM; ATPlite luciferase biochemical, luminescence, 10 min; 0 = ATP-free wells, 1 = DMSO control; P08659; 200,000 tested, under 10 active;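 active means luciferase activation factor, scaled between plate controls, of at least 2 with compound at 10 µM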
Target sequence (P08659 whole entry, looked up): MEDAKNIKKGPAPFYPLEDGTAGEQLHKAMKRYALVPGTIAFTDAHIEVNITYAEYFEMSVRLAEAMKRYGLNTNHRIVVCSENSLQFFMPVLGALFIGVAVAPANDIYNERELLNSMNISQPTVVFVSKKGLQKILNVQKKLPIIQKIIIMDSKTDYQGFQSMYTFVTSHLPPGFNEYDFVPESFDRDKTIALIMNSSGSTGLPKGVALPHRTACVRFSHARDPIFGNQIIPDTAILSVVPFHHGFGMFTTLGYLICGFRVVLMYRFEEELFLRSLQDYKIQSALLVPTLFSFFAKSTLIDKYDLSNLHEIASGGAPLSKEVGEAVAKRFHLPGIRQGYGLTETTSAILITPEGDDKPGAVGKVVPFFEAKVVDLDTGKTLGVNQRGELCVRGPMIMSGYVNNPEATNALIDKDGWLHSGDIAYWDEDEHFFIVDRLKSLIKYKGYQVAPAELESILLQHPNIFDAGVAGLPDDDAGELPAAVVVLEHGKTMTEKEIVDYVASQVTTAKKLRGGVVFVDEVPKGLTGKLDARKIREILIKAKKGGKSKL
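System: cell-free luciferase reagent; medium: PBS as buffer for the ATP substrate; doses: test compounds dosed from 2 mM stocks in 100% DMSO; incubation: 10 min, room temperature; measured by: luminescence from luciferase reaction; read-out: luciferase activation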
STAT1 inh: STAT1 signaling inhibition | NIH 3T3 STAT1-luciferase reporter, IFN-gamma, luminescence | inhibition, % at 5.5 µM | 200,000 tested, 0.35% active;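 active means inhibition above a set limit, the mean inhibition across all tested compounds plus 3 SD, cut at about 34% in these data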
STAT3 activator: STAT3 signaling activation; U3A cells, IL-6 STAT3-luciferase reporter, luminescence; 100% = signal with IL-6 EC80 alone; 190,000 tested, 0.91% active; AID 871; activation (% of control), % at 5.6 µM;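 active means activation above the screen-wide mean of compound activation plus 3 SD, cut at about 130% in these data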
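Assay system – human STAT1-deficient U3A cells with stable STAT3-luciferase reporter · Also added – IL-6 (33 ng/mL) · Schedule – compound 1 h, then IL-6 6 h at 37 °C · Technique – reporter luminescence signal · Evaluation – % activation versus median of IL-6-stimulated wells · Benchmarks – IL-6-only wells as 100% reference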
STAT3 blocker: STAT3 signaling inhibition; 190,000 tested, 0.89% active; inhibition, % at 5.5 µM; AID 862; U3A cells, IL-6 STAT3-luciferase reporter, luminescence; host cell line lacks STAT1;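 active means inhibition above the mean inhibition across all screened compounds plus 3 SD, cut at about 44% in these data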
FLuc inhib CS: inhibits firefly luciferase, flagging false hits in luciferase inhibition screens; P08659; ATPLite firefly luciferase biochemical luminescence, 10 min; inhibition, % at 10 µM; 200,000 tested, 1.5% active; AID 1006;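 active means inhibition above about 50% when tested at 10 µM, limit read from the data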
STAT1 act: activators of IFN-gamma induced STAT1 signaling | NIH 3T3 STAT1-luciferase reporter, luminescence; 100% = IFN-gamma alone, no compound | activation (% of control), % at 5.5 µM | 200,000 tested, 2.6% active;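 active means activation above the screen-wide mean activation plus 3 SD, cut at about 130% in these data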
Each line names hits and unclear results; the compound was inactive in the other large screens.

CCN(CC)CCNC(=O)c1cccc(NC(=O)C(=O)c2ccccc2NC(C)=O)c1	none
N#Cc1ccccc1NC(=O)C1SC(=Nc2ccccc2)C(C(=O)Nc2ccc(Cl)cc2)=C1N (stereo not drawn)	STAT1 inh 55, STAT3 blocker 54
COCCn1c(=O)[nH]c(=O)c2c1nc(-c1cc(Br)c3c(c1)OCO3)n2Cc1ccccc1	none
COc1ccc(NC(=O)NCc2cccn2C)c(OC)c1	none
N/C(=N\OC(=O)Cc1cccs1)c1ccccc1	STAT1 act 137.4
CCOC(=O)c1[nH]c2ccccc2c1CCCN1C(=O)c2ccccc2C1=O	none
O=C(COC(=O)c1cccs1)Nc1nc(-c2ccccc2)cs1	none
Cc1ccc(/C=C/C(=O)c2ccc(N3CCOCC3)cc2)s1	FLuc inhib CS 94, STAT1 act 135
CC(C)(C)NC(=O)COC(=O)c1ccccc1OCC(=O)Nc1ccc(Br)cc1	FLuc inhib CS 64
O=C(Nc1cccc(O)c1)c1ccc(C(F)(F)F)cc1	FLuc inhib CS 57.0
COc1ccc(/C(N)=N/OC(=O)c2ccco2)cc1OC	STAT1 act 149
O=C(Nc1cccc2ncccc12)c1ccc2c(c1)OCCO2	none
c1ccc2[nH]c(-c3cscn3)nc2c1	none
O=C(CSc1ccc2ccccc2n1)Nc1ccc(N2CCOCC2)cc1	none
COC(=O)Cn1c(O)c(N=NC(=O)c2ccc3c(c2)OCO3)c2ccccc21	FLuc inhib CS 76
CCN(CC)C(=O)Oc1ccc2c(=O)c(-c3ccc(OC)cc3)coc2c1	STAT1 act 143.6
Cc1ccc(OCc2csc(N)n2)cc1	STAT1 act 131
O=C(Nc1ccc(F)cc1)C1CCN(S(=O)(=O)c2cccs2)CC1	none
Fc1ccc(-n2nnc(-c3nccs3)n2)cc1	FLuc inhib CS 75.5 (no result: STAT3 activator, STAT3 blocker)
Cc1ccc(-c2nc3ccsc3c(=O)[nH]2)cc1	FLuc inhib CS 74.8
CC(=O)c1c(C)[nH]c(C(=O)NCc2ccccc2)c1C	none
Cn1c2ccccc2c2cc(C(=O)NNC(=O)CCl)sc21	STAT3 activator 137, STAT1 act 133
O=C(/C=C/c1ccccc1)N1CCCN(C(=O)/C=C/c2ccccc2)CC1	none
COc1ccc(/C=N/NC(=S)Nc2ccccc2)cc1	STAT1 act 133.3
O=C1/C(=C\c2cccs2)Sc2ccc3ccccc3c21	STAT3 activator 180.3, FLuc inhib CS 54.4
CC(=O)Oc1ccc2c(=O)c(-c3nc4ccccc4s3)coc2c1	FLuc inhib CS 79.7
CC(C)=CC(=O)Nc1nnc(C(C)C)s1	STAT1 act 145
Cc1cc(Cl)ccc1C(=O)C1CCCN(C(=O)c2snnc2C)C1 (stereo not drawn)	none
COc1ccc(-n2ncc(N(C)n3cccc3)c(Cl)c2=O)cc1	FLuc inhib CS 54, STAT1 act 134
Cn1ccnc1SCC(=O)Nc1ccc2c(c1)OC(F)(F)O2	none
CCOC(=O)c1cccc(NC(=O)c2ccc(N(C)C)cc2)c1	FLuc inhib CS 60
CCCCCCSc1nsc(NC(C)=O)n1	STAT1 act 129.9
CCC(C)NCCOCCOc1ccc(Cl)cc1Br (stereo not drawn)	none
CCOc1ccccc1C(=O)Nc1nnc(SCC(=O)Nc2cc(C)on2)s1	none
NNc1nc2c(-c3ccc(Cl)cc3)nnn2c2ccccc12	STAT3 activator 143.6, STAT1 act 134.9
C=CCNC(=O)COc1ccccc1C#N	none
Cc1ccc(CNCC(=O)Nc2ccc(C)cc2Br)cc1	none
O=C(CC1CS(=O)(=O)CC1CC(=O)Oc1ccccc1F)Oc1ccccc1F (stereo not drawn)	none
O=C(Nc1cc2c(cc1Cl)OCCCO2)c1ccc(F)cc1	STAT1 act 144.6
Cc1cccc(-c2noc(-c3ccc4c(c3)OCO4)n2)c1	STAT3 blocker 69, FLuc inhib CS 82
Cc1ccccc1-c1nc2ccccc2[nH]1	STAT1 act 133.1
CCOc1ccc(C(=O)CSc2nnc3ccccn23)cc1	STAT1 act 141.2
O=C(Nc1nc(-c2ccccn2)cs1)c1ccc2c(c1)OCCO2	FLuc inhib CS 78.7, STAT1 act 130.6 (no result: STAT3 activator, STAT3 blocker)
CC(=O)c1c(C)[nH]c(C(=O)OCCCCN2C(=O)c3ccccc3C2=O)c1C	STAT3 blocker 86.5
CC(=O)N1CCc2cc(S(=O)(=O)CCC(=O)NCc3ccco3)ccc21	none
CN(Cc1ccccc1)C(=O)c1ccccc1Br	none
CNc1nc(-c2ccc3c(c2)CCN3C(=O)c2ccc(F)cc2)cs1	none
O=C(/C=C/Nc1ccc(F)c(Cl)c1)c1ccco1	STAT1 act 150
COc1ccc(-c2ccc(SCC(=O)Nc3nccs3)nn2)cc1OC	STAT3 activator 135.0
CN=C(c1ccco1)n1c(=S)nc(-c2ccco2)n(C)c1=S	STAT3 activator 135
COC(=O)c1ccc(Cl)c(NC(=O)c2ccc(-c3ccccc3)cc2)c1	STAT3 activator 136
Nc1ccc(C(=O)OCc2nc3c(ccc4ccccc43)[nH]2)cc1	STAT3 activator 135.6, STAT1 act 150.9
CC(=O)c1c(C)[nH]c(C(=O)NCCC2=CCCCC2)c1C	STAT1 act 134
CN(C)S(=O)(=O)c1cc(NC(=O)COC(=O)C2CSC3(C)CCC(=O)N23)ccc1Cl (stereo not drawn)	none
CC(=O)Nc1ccc(C(C#N)c2ccccc2)cc1 (stereo not drawn)	none
N/C(=N\OC(=O)c1ccco1)c1cccc([N+](=O)[O-])c1	none
CCCCC(=O)OCC(=O)c1ccc(OCC)cc1	FLuc inhib CS 53
Cc1nn(-c2ccccc2)c(Cl)c1C(=O)NCc1cccs1	none
CN(C)S(=O)(=O)c1ccc(NC(=O)COC(=O)C2CC3CCCC(C2)C3=O)cc1 (stereo not drawn)	none
COc1ccc(CNC(=O)COC(=O)CCc2c[nH]c3ccccc23)cc1	none
O=C(NCc1ccncc1)Nc1ccccc1F	none
Cc1ccc(/C=c2/sc3n(c2=O)CCCN=3)o1	STAT1 act 129
Cc1cc(Cl)c(S(=O)(=O)N2CCN(c3ccccn3)CC2)cc1OCC(N)=O	none
COC(=O)c1ccc(N=NN2CCCCC2)cc1	STAT1 act 139.7
C/C(=N\NC(=O)c1c(C)nc2ccccn12)c1ccc(N2CCOCC2)cc1	none
CNC(=S)NNC(=O)c1ccc(=O)n(Cc2cccc(C(F)(F)F)c2)c1	none

High-throughput results as filed in PubChem.
